According to the array DNA melting data of Ke et al. (doi:10.1101/2024.01.08.574731):

What was measured:
[1] = folding enthalpy; higher = less favourable; fluorescence melt of hairpins on a sequencing array, two-state fit; settings: sodium 0.088 M
In short: (§1)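 To match UV melts, fitted temperatures were raised by 9.35 °C. These fits were bootstrapped two-state models that gave melting temperature and folding enthalpy, combined by inverse variance over four replicates. The input was normalised Cy3 fluorescence of library hairpins with annealed Cy3 and quencher oligos on a sequenced MiSeq flow cell, imaged in 50 mM Na-HEPES pH 8.0, 25 mM NaCl in 2.5 °C steps up to 60 °C.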

[2] = melting temperature; fluorescence melt of hairpins on a sequencing array, two-state fit, raised by 9.35 °C to match UV melts; settings: sodium 0.088 M
In short: as §1

Sequence | folding enthalpy [1] | Tm [2]
GCACTTGAAAAAGTGC ((((((....)))))) | -41.2 kcal/mol | 61.2 °C
GATCGCTGGAGCGATC ((((((....)))))) | -37.8 kcal/mol | 68.5 °C
GCATATGCGAAAGCATGC (((..(((....)))))) | -14.8 kcal/mol | 48.2 °C
GTGGGCGAAAGCCTCCAC ((((((....)))..))) | -11.7 kcal/mol | 37.6 °C
GATCAGAAAACTGATC ((((((....)))))) | -29.2 kcal/mol | 43.6 °C
GTCGAGAAATCGAC (((((....))))) | -26.8 kcal/mol | 55.5 °C
GTGCTAGGAAACTAGTAC ((.((((....)))).)) | -33.5 kcal/mol | 44.9 °C
GTTTCGGGAAACCGAAGC (.(((((....))))).) | -23.4 kcal/mol | 47.3 °C
GTGCTTGGAAACAGGCAC ((((.((....)).)))) | -41 kcal/mol | 53.4 °C
GAATCGGAAACGATTC ((((((....)))))) | -36.1 kcal/mol | 55.7 °C
GCGTTCGAAAGAATCCGC ((((((....)))..))) | -22 kcal/mol | 35.3 °C
GTGGAATCGAAAGATCAC (((..(((....)))))) | -19.2 kcal/mol | 33.9 °C
GTACGCGAAAGCGGATAC ((((((....)))..))) | -10.3 kcal/mol | 37.1 °C
GGGACAGGAAACTATCCC ((((.((....)).)))) | -29.4 kcal/mol | 35.4 °C
GAAGGCGAAAGCCTATTC ((((((....)))..))) | -8.36 kcal/mol | 32.1 °C
GATCTATCTTTAGATC ((((((....)))))) | -24.1 kcal/mol | 43.1 °C
GTGACCGCGAAAGCGCAC (((..(((....)))))) | -8.65 kcal/mol | 40.3 °C
GTCATCGAAAGATGGAC ((((((....))).))) | -17.6 kcal/mol | 43.9 °C
GGGACGGGAAACTGTCCC (((((.(....).))))) | -39.8 kcal/mol | 57.8 °C
GCAGAGCGAAAGCTAAGC ((..(((....)))..)) | -15.1 kcal/mol | 43.8 °C
GGAAGACGAAAGTCGTCC (((.(((....))).))) | -18.9 kcal/mol | 56.2 °C
GATCTTTGAAAGATC ((((((...)))))) | -25.8 kcal/mol | 38.1 °C
GATCTAGCGCTAGATC ((((((....)))))) | -45.9 kcal/mol | 53.6 °C

Sequence | folding enthalpy [1] | Tm [2]
GCGCTGCGAAAGCTGAGC ((.(.((....)).).)) | -21.2 kcal/mol | 57.6 °C
GATCTTGGTTAAGATC ((((((....)))))) | -30.5 kcal/mol | 43.7 °C
GATCTGCAATCAGATC ((((((....)))))) | -36.7 kcal/mol | 47.2 °C
GTAAGTGCGAAAGCATAC (((..(((....)))))) | -11.2 kcal/mol | 27.2 °C
GATCCACCCCTGGATC ((((((....)))))) | -37.2 kcal/mol | 49.9 °C
GTACGGCGAAAGCCTTAC (((.(((....))).))) | -19.3 kcal/mol | 43.2 °C
GCCCAGCGAAAGCTAAGC ((..(((....)))..)) | -9.29 kcal/mol | 27.7 °C
GATCAGCTGACTGATC ((((((....)))))) | -37.6 kcal/mol | 51.5 °C
GATACCCGAAAGGGAATC (((.(((....))).))) | -23.9 kcal/mol | 48 °C
CGAACGGAAACGTAATCG ((((((....)))..))) | -8.82 kcal/mol | 24.5 °C
GTTGACGAAAGTCTAAC ((((((....))).))) | -14.7 kcal/mol | 39.7 °C
GGACTCGAAAGAGTCTCC ((((((....)))..))) | -10.4 kcal/mol | 53.3 °C
GGGACCGGAAACGGCCCC (((.(((....))).))) | -37 kcal/mol | 62.5 °C
GATCCATGGATGGATC ((((((....)))))) | -39.1 kcal/mol | 53 °C
GTGTCCGAAAGGACTCAC ((((((....)))..))) | -10 kcal/mol | 39.4 °C
GATCCTCAGGAGGATC ((((((....)))))) | -30.9 kcal/mol | 55.2 °C
GATCCGCAATCGGATC ((((((....)))))) | -35.1 kcal/mol | 56 °C
GCGGTGCGAAAGCTGCGC (((..((....))..))) | -32.1 kcal/mol | 64.2 °C
CGCAACGGAAACGTGCG (((.(((....)))))) | -31.8 kcal/mol | 56.5 °C
GGCCTCCGAAAGGAGCC (((.(((....)))))) | -16.5 kcal/mol | 62.4 °C
GAACGGGGAAACCCGTCC (.(((((....))))).) | -11.7 kcal/mol | 42.5 °C
GCGTCAGGAAACTAACGC ((((.((....)).)))) | -28.1 kcal/mol | 44.7 °C
GTTGACGAAAGTCGTAAC ((((((....)))..))) | -11.1 kcal/mol | 32.9 °C

Sequence | folding enthalpy [1] | Tm [2]
GCCATGCGAAAGCATAGC ((.((((....)))).)) | -17 kcal/mol | 51.6 °C
GATGACGGAAACGTCACC (.(((((....))))).) | -14.6 kcal/mol | 40 °C
GCGATTTTCGC ((((...)))) | -22 kcal/mol | 52.3 °C
GCCCCCGAAAGGGAGGC ((((((....))).))) | -29.7 kcal/mol | 68.7 °C
GAGGCTGGAAACGGCCTC (((((.(....).))))) | -46.4 kcal/mol | 59.6 °C
CGCGGACGATTCCGCG ((((((....)))))) | -29.1 kcal/mol | 69 °C
GGTCGGGGAAACTCGGCC ((.((.(....).)).)) | -34 kcal/mol | 49.1 °C
GGTTACGAAAGTATACC ((((((....))).))) | -23.8 kcal/mol | 43.1 °C
GCAACGGCGAAAGCCTGC (((..(((....)))))) | -15.2 kcal/mol | 47 °C
GATCGACTGGTCGATC ((((((....)))))) | -37.5 kcal/mol | 62.7 °C
GGCGGACGAAAGTCGGCC (((.(((....))).))) | -39.2 kcal/mol | 69.3 °C
GCCTATGAAAATAGGC ((((((....)))))) | -34 kcal/mol | 58.9 °C
GTCCGGGGAAACTCGGGC (.(((.(....).))).) | -21.4 kcal/mol | 47.8 °C
GAGAGCGAAAGCTCACTC ((((((....)))..))) | -12 kcal/mol | 55.5 °C
GATCCTACCCAGGATC ((((((....)))))) | -39.9 kcal/mol | 51.2 °C
GACCTGCCGAAAGGCGTC (((..(((....)))))) | -9.15 kcal/mol | 29.3 °C
GCGAACTCTCGC ((((....)))) | -24.8 kcal/mol | 46.8 °C
GGTAGCGGAAACGCTGCC ((.((((....)))).)) | -37.9 kcal/mol | 62.5 °C
GCGTGAGAACGC ((((....)))) | -18.9 kcal/mol | 64.2 °C
GATCCGATGGCGGATC ((((((....)))))) | -42.8 kcal/mol | 56.6 °C
GCGCATCGAAAGATCGC (((.(((....)))))) | -37 kcal/mol | 55.8 °C
GATCAGCACTCTGATC ((((((....)))))) | -30.8 kcal/mol | 49.9 °C
GGCGACGAAAGTCAGGCC ((((((....)))..))) | -31.3 kcal/mol | 55.5 °C

Sequence | folding enthalpy [1] | Tm [2]
GCTGAGCGAAAGCTGGGC ((..(((....)))..)) | -19.8 kcal/mol | 50.3 °C
GGGACAGGAAACCGTCCC (((((.(....).))))) | -36.2 kcal/mol | 52.8 °C
GGAAACGAAAGTTACTCC ((((((....)))..))) | -10.2 kcal/mol | 22.8 °C
GATCCCACCGGGGATC ((((((....)))))) | -32.3 kcal/mol | 63.7 °C
GACTCGCGAAAGCGGTC (((.(((....)))))) | -14.3 kcal/mol | 51.8 °C
GTGCGGGGAAACCTGCGC (.((.((....)).)).) | -26.7 kcal/mol | 51.9 °C
GGGAAACGAAAGTTACCC (((.(((....))).))) | -29.5 kcal/mol | 50.7 °C
GCGACCGAAAGGTGGCGC ((((((....)))..))) | -31.5 kcal/mol | 66.9 °C
GTTGTCGGAAACGATAGC (.(.(((....))).).) | -17.1 kcal/mol | 32.4 °C
CGGCCCGGAAACGGCCCG (((.(((....))).))) | -17.9 kcal/mol | 51.8 °C
GATCCGCAAGCGGATC ((((((....)))))) | -39 kcal/mol | 68 °C
GCTCTGCGAAAGCAAAGC (((.(((....))).))) | -29.9 kcal/mol | 46.1 °C
GGACTGGGAAACCAGTCC (((((((....))))))) | -35.3 kcal/mol | 68.5 °C
GATCGGGTTTCCGATC ((((((....)))))) | -39.9 kcal/mol | 60.7 °C
GCCAGCGAAAGCTAGGGC ((((((....)))..))) | -31.6 kcal/mol | 52.7 °C
GATCAGGGAAACCCGATC ((((.((....)).)))) | -26.1 kcal/mol | 43 °C
GGCAGCGAAAGCTAGCC ((((((....))).))) | -32.9 kcal/mol | 62 °C
GATCCACCGCTGGATC ((((((....)))))) | -39.8 kcal/mol | 50 °C
GACCACGGAAACGTGGCC (.(((((....))))).) | -13.3 kcal/mol | 49.9 °C
GGTTACGGAAACGCAACC ((((.((....)).)))) | -32.7 kcal/mol | 46.6 °C
GGTGCCGAAAGGCCAACC ((((((....)))..))) | -12.7 kcal/mol | 44.1 °C
GCCCAGCGAAAGCTGTGC ((.((((....)))).)) | -16 kcal/mol | 61 °C
GTGCTCGAAAGAGTACAC ((((((....)))..))) | -14.3 kcal/mol | 49.7 °C
